Reference: ChEMBL document CHEMBL3124827, “Design and synthesis of 2-styryl of 5-Nitroimidazole derivatives and antimicrobial activities as FabH inhibitors” (Eur J Med Chem, 2014)
Values after ≈ are worked out from the molar mass of the structure shown.

How the values were obtained:
[1] = test system: Escherichia coli; assay: Antibacterial activity against Escherichia coli after 12 hrs by MTT assay; assay type: functional, organism-based
How it was run: (§1)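 MTT broth-dilution assay; drug-containing medium added to final concentrations of 320, 160, 40, 10, 2.5 and 0.25 µg/mL, each in triplicate. After 12 h, 25 µL of 5 mg/mL MTT in PBS added; after 4 h medium discarded, formazan dissolved in 150 µL DMSO with 10 min shaking, absorbance read at 490 nm; 50% inhibitory concentration reported.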

[2] = test system: Bacillus subtilis; assay: Antibacterial activity against Bacillus subtilis after 12 hrs by MTT assay; assay type: functional, organism-based; how it was run: as §1
[3] = test system: Pseudomonas aeruginosa; assay: Antibacterial activity against Pseudomonas aeruginosa after 12 hrs by MTT assay; assay type: functional, organism-based; how it was run: as §1
[4] = test system: Bacillus thuringiensis; assay: Antibacterial activity against Bacillus thuringiensis after 12 hrs by MTT assay; assay type: functional, organism-based; how it was run: as §1
[5] = Inhibition of Pseudomonas aeruginosa FabH after 25 mins
How it was run: (§2)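 His-tagged FabH purified by Ni-NTA (IPTG 0.5 mM induction in kanamycin LB), stored at 2 mg/mL. 20 µL reaction: 20 mM Na2HPO4 pH 7.0, 0.5 mM DTT, 0.25 mM MgCl2, 2.5 µM holo-ACP, 1 nM FabH; after 1 min, 25 µM acetyl-CoA, 0.5 mM NADH, 0.5 mM NADPH added for 25 min; 3H incorporation by liquid scintillation; inhibitors from DMSO stock, final DMSO ≤2%; IC50 determined.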

[6] = Inhibition of Escherichia coli FabH expressed in Escherichia coli BL21 (DE3) after 25 mins; how it was run: as §2
[7] = Cytotoxicity against human macrophages up to 160 ug/ml after 24 hrs by MTT assay; assay type: cell-based; settings: macrophage
How it was run: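 Cells grown to 90% confluency, switched to serum-free DMEM, exposed to various concentrations for 24 h; viability by MTT, read spectrophotometrically as absorbance difference 570 minus 630 nm.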

[8] = Cytotoxicity against human macrophages assessed as change in morphology at 0.25 to 160 ug/ml after 24 hrs using Giemsa staining by phase contrast microscopic analysis; assay type: cell-based; settings: macrophage
How it was run: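 Confluent cells (100 µL stock suspension) grown to 90% confluency, medium replaced with serum-free DMEM, then exposed 24 h to 0.25 or 160 µg/mL test compound; cell morphology compared with untreated control after Giemsa staining under phase contrast microscopy.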

`O=[N+]([O-])c1cnc(/C=C/c2cccc(Cl)c2)n1CCO` showed an IC50 [1] of 119 µg/mL (≈ 406 µM), an IC50 [2] of 40.7 µg/mL (≈ 139 µM) and an IC50 [3] of 14.7 µg/mL (≈ 50 µM). For the same compound, the IC50 [4] was 25.7 µg/mL (≈ 87.5 µM).

With `O=[N+]([O-])c1cnc(/C=C/c2ccc(Br)cc2)n1CCO` the IC50 [1] was 119 µg/mL (≈ 353 µM), the IC50 [2] was 114 µg/mL (≈ 336 µM) and the IC50 [3] was 32.2 µg/mL (≈ 95.2 µM). For the same compound, the IC50 [4] was 19.2 µg/mL (≈ 56.8 µM).

With `CN(C)c1ccc(/C=C/c2ncc([N+](=O)[O-])n2CCO)cc1` the IC50 [1] was 88 µg/mL (≈ 291 µM), the IC50 [2] was 17.2 µg/mL (≈ 56.9 µM) and the IC50 [5] was 25.6 µM. For the same compound, the IC50 [3] was 121 µg/mL (≈ 400 µM), the IC50 [6] was 10.2 µM and the IC50 [4] was 7.2 µg/mL (≈ 23.8 µM).

`O=[N+]([O-])c1cnc(/C=C/c2ccccc2Br)n1CCO` showed an IC50 [1] of over 200 µg/mL, an IC50 [2] of 27.9 µg/mL (≈ 82.5 µM) and an IC50 [3] of 7.6 µg/mL (≈ 22.5 µM). It also gave an IC50 [4] of 9.3 µg/mL (≈ 27.5 µM).

In the case of `COc1cccc(/C=C/c2ncc([N+](=O)[O-])n2CCO)c1`, the IC50 [1] is reported as over 200 µg/mL, the IC50 [2] is reported as 26.2 µg/mL (≈ 90.6 µM) and the IC50 [3] is reported as 46.1 µg/mL (≈ 159 µM). The IC50 [4] was 12.1 µg/mL (≈ 41.8 µM).

For `CCOC(OCC)c1ccc(/C=C/c2ncc([N+](=O)[O-])n2CCO)cc1`, the IC50 [1] was 59.2 µg/mL (≈ 164 µM), the IC50 [2] was 17.9 µg/mL (≈ 49.5 µM) and the IC50 [5] was 15.9 µM. It also gave an IC50 [3] of 70.3 µg/mL (≈ 195 µM), an IC50 [6] of 4.2 µM and an IC50 [4] of 5.9 µg/mL (≈ 16.3 µM).

`NC[C@H]1O[C@H](O[C@H]2[C@H](O)[C@@H](O[C@H]3O[C@H](CO)[C@@H](O)[C@H](N)[C@H]3O)[C@H](N)C[C@@H]2N)[C@H](O)[C@@H](O)[C@@H]1O` [KANAMYCIN] gave an IC50 [5] of 6.7 µM and an IC50 [6] of 3.1 µM.

In the case of `COc1ccccc1/C=C/c1ncc([N+](=O)[O-])n1CCO`, the IC50 [1] is reported as 188 µg/mL (≈ 649 µM), the IC50 [2] is reported as 19.8 µg/mL (≈ 68.4 µM) and the IC50 [3] is reported as 20.4 µg/mL (≈ 70.5 µM). The IC50 [4] was 37.3 µg/mL (≈ 129 µM).

`O=[N+]([O-])c1cnc(/C=C/c2ccccc2F)n1CCO` showed an IC50 [1] of over 200 µg/mL, an IC50 [2] of 61.5 µg/mL (≈ 222 µM) and an IC50 [5] of 19.2 µM. The IC50 [3] was 6.8 µg/mL (≈ 24.5 µM), the IC50 [6] was 4.4 µM and the IC50 [4] was 29.9 µg/mL (≈ 108 µM).

In the case of `O=[N+]([O-])c1cnc(/C=C/c2c(F)cccc2Cl)n1CCO`, the IC50 [1] is reported as 82.1 µg/mL (≈ 263 µM), the IC50 [2] is reported as 19.6 µg/mL (≈ 62.9 µM) and the IC50 [3] is reported as 38.1 µg/mL (≈ 122 µM). It also gave an IC50 [4] of 25.3 µg/mL (≈ 81.2 µM).

`O=[N+]([O-])c1cnc(/C=C/c2ccc(Cl)cc2)n1CCO` gave an IC50 [1] of over 200 µg/mL, an IC50 [2] of 32.8 µg/mL (≈ 112 µM) and an IC50 [3] of 48.3 µg/mL (≈ 164 µM). For the same compound, the IC50 [4] was 32.1 µg/mL (≈ 109 µM).

Compound `O=[N+]([O-])c1cnc(/C=C/c2ccc(OCc3ccccc3)cc2)n1CCO` has an IC50 [1] of 34.3 µg/mL (≈ 93.9 µM), an IC50 [2] of 6.3 µg/mL (≈ 17.2 µM) and an IC50 [5] of 7.9 µM. The IC50 [3] was 14.5 µg/mL (≈ 39.7 µM), the IC50 [6] was 3.4 µM and the Activity [7] was “Non-toxic”. The Activity [8] was “Non-toxic” and the IC50 [4] was 9.8 µg/mL (≈ 26.8 µM).

With `O=[N+]([O-])c1cnc(/C=C/c2cccc(F)c2)n1CCO` the IC50 [1] was 114 µg/mL (≈ 412 µM), the IC50 [2] was 36.6 µg/mL (≈ 132 µM) and the IC50 [3] was 16.8 µg/mL (≈ 60.6 µM). The IC50 [4] was 55.1 µg/mL (≈ 199 µM).

Work on `O=[N+]([O-])c1cnc(/C=C/c2ccccc2Cl)n1CCO` yielded an IC50 [1] of 175 µg/mL (≈ 595 µM), an IC50 [2] of 2.9 µg/mL (≈ 9.87 µM) and an IC50 [5] of 29.2 µM. It also gave an IC50 [3] of 17.8 µg/mL (≈ 60.6 µM), an IC50 [6] of 6.5 µM and an IC50 [4] of 37.8 µg/mL (≈ 129 µM).

With `O=[N+]([O-])c1cnc(/C=C/c2ccc(F)cc2)n1CCO` the IC50 [1] was 57.2 µg/mL (≈ 206 µM), the IC50 [2] was 8.8 µg/mL (≈ 31.7 µM) and the IC50 [5] was 22.5 µM. It also gave an IC50 [3] of 1.7 µg/mL (≈ 6.13 µM), an IC50 [6] of 16.5 µM and an IC50 [4] of 12.5 µg/mL (≈ 45.1 µM).

Compound `Cc1ccc(/C=C/c2ncc([N+](=O)[O-])n2CCO)cc1` has an IC50 [1] of 145 µg/mL (≈ 530 µM), an IC50 [2] of 42.6 µg/mL (≈ 156 µM) and an IC50 [3] of 2.9 µg/mL (≈ 10.6 µM). It also gave an IC50 [4] of 28.6 µg/mL (≈ 105 µM).

Compound `CC(C)(S)[C@@H](N)C(=O)O` [PENICILLAMINE] has an IC50 [1] of 42.3 µg/mL (≈ 283 µM), an IC50 [2] of 6.3 µg/mL (≈ 42.2 µM) and an IC50 [3] of 5.8 µg/mL (≈ 38.9 µM). It also gave an IC50 [4] of 6.3 µg/mL (≈ 42.2 µM).

Work on `O=[N+]([O-])c1cccc(/C=C/c2ncc([N+](=O)[O-])n2CCO)c1` yielded an IC50 [1] of over 200 µg/mL, an IC50 [2] of 53.1 µg/mL (≈ 175 µM) and an IC50 [3] of 74.6 µg/mL (≈ 245 µM). It also gave an IC50 [4] of 7 µg/mL (≈ 23 µM).

`O=[N+]([O-])c1cnc(/C=C/c2ccc(Cl)cc2Cl)n1CCO` showed an IC50 [1] of over 200 µg/mL, an IC50 [2] of 57.1 µg/mL (≈ 174 µM) and an IC50 [3] of 39.3 µg/mL (≈ 120 µM). For the same compound, the IC50 [4] was 36.7 µg/mL (≈ 112 µM).

`O=[N+]([O-])c1ccccc1/C=C/c1ncc([N+](=O)[O-])n1CCO` showed an IC50 [1] of 157 µg/mL (≈ 517 µM), an IC50 [2] of 11.8 µg/mL (≈ 38.8 µM) and an IC50 [3] of 12.8 µg/mL (≈ 42.1 µM). It also gave an IC50 [4] of 5.8 µg/mL (≈ 19.1 µM).

In the case of `O=[N+]([O-])c1cnc(/C=C/c2cccc(Br)c2)n1CCO`, the IC50 [1] is reported as 116 µg/mL (≈ 342 µM), the IC50 [2] is reported as 24.4 µg/mL (≈ 72.2 µM) and the IC50 [3] is reported as 43.6 µg/mL (≈ 129 µM). It also gave an IC50 [4] of 23.4 µg/mL (≈ 69.2 µM).

`COc1ccc(/C=C/c2ncc([N+](=O)[O-])n2CCO)cc1` showed an IC50 [1] of 89.1 µg/mL (≈ 308 µM), an IC50 [2] of 146 µg/mL (≈ 506 µM) and an IC50 [3] of 30.2 µg/mL (≈ 104 µM). For the same compound, the IC50 [4] was 67.4 µg/mL (≈ 233 µM).

Compound `O=[N+]([O-])c1cnc(/C=C/c2cccc3ccccc23)n1CCO` has an IC50 [1] of 153 µg/mL (≈ 496 µM), an IC50 [2] of 13.6 µg/mL (≈ 44 µM) and an IC50 [3] of 13.1 µg/mL (≈ 42.4 µM). For the same compound, the IC50 [4] was 8.6 µg/mL (≈ 27.8 µM).

Work on `O=[N+]([O-])c1ccc(/C=C/c2ncc([N+](=O)[O-])n2CCO)cc1` yielded an IC50 [1] of 36.4 µg/mL (≈ 120 µM), an IC50 [2] of 9 µg/mL (≈ 29.6 µM) and an IC50 [5] of 12.4 µM. The IC50 [3] was 15.5 µg/mL (≈ 50.9 µM), the IC50 [6] was 2.1 µM and the Activity [7] was “Non-toxic”. For the same compound, the Activity [8] was “Non-toxic” and the IC50 [4] was 13.9 µg/mL (≈ 45.7 µM).

`O=[N+]([O-])c1cnc(/C=C/c2ccc3ccccc3c2)n1CCO` gave an IC50 [1] of over 200 µg/mL, an IC50 [2] of 3.6 µg/mL (≈ 11.6 µM) and an IC50 [5] of 10.2 µM. For the same compound, the IC50 [3] was 19.8 µg/mL (≈ 64 µM), the IC50 [6] was 11 µM and the IC50 [4] was 11.9 µg/mL (≈ 38.5 µM).

Compound `O=[N+]([O-])c1cnc(/C=C/c2ccccc2)n1CCO` has an IC50 [1] of over 200 µg/mL, an IC50 [2] of 49.3 µg/mL (≈ 190 µM) and an IC50 [3] of 12.4 µg/mL (≈ 47.8 µM). For the same compound, the IC50 [4] was 49.5 µg/mL (≈ 191 µM).
